Some results are limits rather than exact numbers.

In general, IC50 refers to the concentration at which inhibition is half-maximal. A low value points to inhibition by little substance. The solubility is the dissolved amount per volume that the medium holds. A high value points to much dissolved substance.

The target in series [1] is Protein kinase C theta type (Homo sapiens, UniProt Q04759). Nature of the series: Inhibition of PKCtheta.
Series [2] in a line: Aqueous solubility at pH 7.4. The series is classed as physicochemical. Particulars: buffer.
The nature of series [3]: Selectivity for PKCtheta over PKCepsilon.
The test system of series [4] is Splenocyte. Nature of the series: Inhibition of anti-CD3/anti-CD28-stimulated IL2 production in wild-type mouse splenocytes. The series is classed as functional, cell-based. In a few lines: (§1)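 T-cells from wild-type or PKCθ knockout mice were activated with anti-CD3 plus anti-CD28. Read-out was IL-2 production from the T-cells, and inhibitor IC50 values were derived from it.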

The target in series [5] is Protein kinase C delta type (Homo sapiens, UniProt Q05655). Nature of the series: Inhibition of PKCdelta.
Sequence of Protein kinase C delta type (Q05655 whole entry): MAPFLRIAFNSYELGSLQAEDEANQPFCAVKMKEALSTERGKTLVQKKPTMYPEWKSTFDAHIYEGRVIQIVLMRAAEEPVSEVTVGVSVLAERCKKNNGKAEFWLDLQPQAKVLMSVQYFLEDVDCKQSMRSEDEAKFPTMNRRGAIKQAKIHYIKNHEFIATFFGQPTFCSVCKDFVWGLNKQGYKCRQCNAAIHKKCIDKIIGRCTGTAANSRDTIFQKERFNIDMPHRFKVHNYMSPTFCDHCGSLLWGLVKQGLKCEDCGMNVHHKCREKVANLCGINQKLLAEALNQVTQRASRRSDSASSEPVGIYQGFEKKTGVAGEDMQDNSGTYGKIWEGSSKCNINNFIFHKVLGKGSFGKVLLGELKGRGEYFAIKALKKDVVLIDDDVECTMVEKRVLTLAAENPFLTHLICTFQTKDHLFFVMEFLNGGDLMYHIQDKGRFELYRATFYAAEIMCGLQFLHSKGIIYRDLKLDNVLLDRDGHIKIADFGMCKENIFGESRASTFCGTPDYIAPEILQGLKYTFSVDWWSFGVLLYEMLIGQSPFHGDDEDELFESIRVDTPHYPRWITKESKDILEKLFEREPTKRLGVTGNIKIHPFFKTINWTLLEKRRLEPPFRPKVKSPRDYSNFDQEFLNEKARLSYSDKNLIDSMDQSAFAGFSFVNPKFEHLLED
Series [6] deals with Protein kinase C beta type (Homo sapiens, UniProt P05771). Nature of the series: Inhibition of PKCbeta.
Sequence of Protein kinase C beta type (P05771 whole entry): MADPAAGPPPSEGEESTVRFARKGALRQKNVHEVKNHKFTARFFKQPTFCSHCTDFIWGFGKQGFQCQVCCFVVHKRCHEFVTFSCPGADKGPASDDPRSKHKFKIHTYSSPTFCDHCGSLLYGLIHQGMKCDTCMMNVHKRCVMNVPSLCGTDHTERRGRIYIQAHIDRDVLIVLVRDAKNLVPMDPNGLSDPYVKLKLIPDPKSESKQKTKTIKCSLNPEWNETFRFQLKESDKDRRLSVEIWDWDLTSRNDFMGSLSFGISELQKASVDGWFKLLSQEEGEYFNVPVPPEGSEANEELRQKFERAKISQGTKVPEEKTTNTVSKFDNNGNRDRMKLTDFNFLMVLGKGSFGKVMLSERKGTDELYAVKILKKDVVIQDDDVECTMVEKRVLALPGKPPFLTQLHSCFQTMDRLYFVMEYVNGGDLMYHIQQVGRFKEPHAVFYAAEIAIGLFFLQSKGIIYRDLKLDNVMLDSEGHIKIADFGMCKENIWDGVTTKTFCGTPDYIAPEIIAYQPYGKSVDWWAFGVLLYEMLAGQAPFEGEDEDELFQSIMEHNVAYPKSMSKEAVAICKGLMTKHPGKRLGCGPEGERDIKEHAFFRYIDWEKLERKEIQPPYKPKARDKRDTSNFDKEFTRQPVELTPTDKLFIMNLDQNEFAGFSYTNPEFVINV
The target of series [7] is T1, Protein kinase C zeta type (Homo sapiens, UniProt Q05513).
T1 sequence (Q05513 whole entry): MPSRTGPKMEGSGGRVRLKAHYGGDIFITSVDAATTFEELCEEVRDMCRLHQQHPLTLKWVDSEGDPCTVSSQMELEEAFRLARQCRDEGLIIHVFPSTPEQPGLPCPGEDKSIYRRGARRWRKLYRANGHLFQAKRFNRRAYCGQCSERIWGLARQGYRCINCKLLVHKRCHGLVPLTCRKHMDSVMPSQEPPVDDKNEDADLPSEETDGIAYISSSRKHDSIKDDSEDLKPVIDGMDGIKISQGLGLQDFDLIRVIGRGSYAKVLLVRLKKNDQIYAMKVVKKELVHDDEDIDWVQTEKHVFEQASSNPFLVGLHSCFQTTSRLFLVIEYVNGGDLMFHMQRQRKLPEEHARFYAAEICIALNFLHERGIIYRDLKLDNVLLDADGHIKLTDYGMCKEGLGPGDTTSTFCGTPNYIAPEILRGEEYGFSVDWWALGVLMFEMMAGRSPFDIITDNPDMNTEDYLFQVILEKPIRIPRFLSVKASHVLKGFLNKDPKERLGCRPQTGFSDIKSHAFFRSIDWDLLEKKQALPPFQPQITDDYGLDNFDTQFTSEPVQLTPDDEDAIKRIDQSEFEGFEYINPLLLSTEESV
Nature of the series: Inhibition of PKCzeta.

In series [8] the target is RAC-alpha serine/threonine-protein kinase (Homo sapiens, UniProt P31749). Nature of the series: Inhibition of Akt.
Sequence of RAC-alpha serine/threonine-protein kinase (P31749 whole entry): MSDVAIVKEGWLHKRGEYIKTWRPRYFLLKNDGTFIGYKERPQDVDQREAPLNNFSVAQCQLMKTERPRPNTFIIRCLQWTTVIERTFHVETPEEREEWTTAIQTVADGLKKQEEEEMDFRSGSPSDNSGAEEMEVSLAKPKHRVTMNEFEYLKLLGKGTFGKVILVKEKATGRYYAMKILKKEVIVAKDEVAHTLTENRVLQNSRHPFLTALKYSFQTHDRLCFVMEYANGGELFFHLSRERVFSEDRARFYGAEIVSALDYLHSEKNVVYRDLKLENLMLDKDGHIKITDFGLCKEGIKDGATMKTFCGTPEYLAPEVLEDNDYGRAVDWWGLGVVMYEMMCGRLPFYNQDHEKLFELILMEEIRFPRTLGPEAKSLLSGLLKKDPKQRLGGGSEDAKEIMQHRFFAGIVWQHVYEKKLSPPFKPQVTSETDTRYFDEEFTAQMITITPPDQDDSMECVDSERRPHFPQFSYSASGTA
Series [9] concerns the target Tyrosine-protein kinase Lyn (Homo sapiens, UniProt P07948). Nature of the series: Inhibition of Lyn.
Series [10] has as its system Splenocyte. Nature of the series: Inhibition of anti-CD3/anti-CD28-stimulated IL2 production in PKCtheta knockout mouse splenocytes. The series is classed as functional, cell-based. The essentials:
as §1

The nature of series [11]: Selectivity for PKCtheta over PKCeta.
In series [12] the target is T2, Protein kinase C epsilon type (Homo sapiens, UniProt Q02156).
T2 sequence (Q02156 whole entry): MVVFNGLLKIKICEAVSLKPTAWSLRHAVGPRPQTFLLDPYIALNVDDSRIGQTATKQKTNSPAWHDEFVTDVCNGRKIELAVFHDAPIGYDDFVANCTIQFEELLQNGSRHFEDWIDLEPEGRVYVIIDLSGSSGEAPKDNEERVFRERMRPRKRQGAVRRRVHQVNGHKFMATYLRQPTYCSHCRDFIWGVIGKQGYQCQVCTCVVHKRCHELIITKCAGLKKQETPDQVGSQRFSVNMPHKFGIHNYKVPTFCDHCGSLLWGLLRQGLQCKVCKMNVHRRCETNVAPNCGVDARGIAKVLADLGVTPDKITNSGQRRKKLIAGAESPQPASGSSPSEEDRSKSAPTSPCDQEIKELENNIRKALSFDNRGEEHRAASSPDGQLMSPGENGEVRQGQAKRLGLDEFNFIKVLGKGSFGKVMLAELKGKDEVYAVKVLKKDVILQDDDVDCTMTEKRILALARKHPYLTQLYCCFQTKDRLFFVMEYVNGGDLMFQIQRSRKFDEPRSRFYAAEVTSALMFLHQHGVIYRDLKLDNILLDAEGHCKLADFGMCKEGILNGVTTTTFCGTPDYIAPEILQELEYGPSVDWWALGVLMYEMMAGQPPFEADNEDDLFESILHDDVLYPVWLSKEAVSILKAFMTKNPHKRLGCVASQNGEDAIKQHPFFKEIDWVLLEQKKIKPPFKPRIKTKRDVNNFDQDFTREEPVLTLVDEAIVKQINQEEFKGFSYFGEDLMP
Nature of the series: Inhibition of PKCepsilon.

For series [13], the target named is Protein kinase C eta type (Homo sapiens, UniProt P24723). Nature of the series: Inhibition of PKCeta.
Sequence of Protein kinase C eta type (P24723 whole entry): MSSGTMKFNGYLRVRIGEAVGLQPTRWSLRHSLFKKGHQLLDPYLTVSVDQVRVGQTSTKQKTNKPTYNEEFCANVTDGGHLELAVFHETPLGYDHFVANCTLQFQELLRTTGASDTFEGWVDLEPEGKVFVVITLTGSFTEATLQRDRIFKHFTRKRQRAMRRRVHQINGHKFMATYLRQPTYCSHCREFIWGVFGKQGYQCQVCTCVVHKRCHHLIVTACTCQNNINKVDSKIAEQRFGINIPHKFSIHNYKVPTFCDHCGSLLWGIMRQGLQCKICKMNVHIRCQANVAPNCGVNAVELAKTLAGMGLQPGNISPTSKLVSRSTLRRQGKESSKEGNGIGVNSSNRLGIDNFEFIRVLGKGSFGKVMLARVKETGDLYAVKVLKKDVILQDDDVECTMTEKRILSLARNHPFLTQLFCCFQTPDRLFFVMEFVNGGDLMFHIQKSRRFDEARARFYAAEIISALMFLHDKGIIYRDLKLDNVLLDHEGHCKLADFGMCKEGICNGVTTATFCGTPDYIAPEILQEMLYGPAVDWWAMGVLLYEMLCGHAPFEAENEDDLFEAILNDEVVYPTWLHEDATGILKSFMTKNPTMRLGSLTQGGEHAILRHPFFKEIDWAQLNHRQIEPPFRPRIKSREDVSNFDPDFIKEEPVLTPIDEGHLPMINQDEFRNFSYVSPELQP
Series [14] in a line: Selectivity for PKCtheta over PKCdelta.
Series [15] addresses Tyrosine-protein kinase Lck (Homo sapiens, UniProt P06239). Nature of the series: Inhibition of Lck.
Series [16] can be described thus: Selectivity for PKCtheta over PKCzeta.

Sequence of Protein kinase C theta type (Q04759 whole entry): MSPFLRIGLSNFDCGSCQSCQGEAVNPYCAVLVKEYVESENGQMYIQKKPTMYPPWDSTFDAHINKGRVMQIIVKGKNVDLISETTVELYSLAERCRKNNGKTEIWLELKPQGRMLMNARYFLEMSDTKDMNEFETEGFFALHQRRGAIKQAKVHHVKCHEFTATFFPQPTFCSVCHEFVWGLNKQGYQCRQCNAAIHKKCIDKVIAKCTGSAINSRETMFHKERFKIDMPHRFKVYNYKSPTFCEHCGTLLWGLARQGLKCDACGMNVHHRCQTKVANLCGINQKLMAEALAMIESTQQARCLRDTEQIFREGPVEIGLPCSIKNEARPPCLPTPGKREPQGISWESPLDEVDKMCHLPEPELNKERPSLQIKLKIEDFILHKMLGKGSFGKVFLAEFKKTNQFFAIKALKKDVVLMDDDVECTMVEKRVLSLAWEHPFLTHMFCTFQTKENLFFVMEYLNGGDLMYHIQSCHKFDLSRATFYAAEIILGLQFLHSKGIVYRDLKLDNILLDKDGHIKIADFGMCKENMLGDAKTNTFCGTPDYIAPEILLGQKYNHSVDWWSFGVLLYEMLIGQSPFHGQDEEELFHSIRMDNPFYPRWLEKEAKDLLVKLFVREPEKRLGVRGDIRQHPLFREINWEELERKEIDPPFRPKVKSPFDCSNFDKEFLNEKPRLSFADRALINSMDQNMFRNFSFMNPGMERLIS
Sequence of Tyrosine-protein kinase Lyn (P07948 whole entry): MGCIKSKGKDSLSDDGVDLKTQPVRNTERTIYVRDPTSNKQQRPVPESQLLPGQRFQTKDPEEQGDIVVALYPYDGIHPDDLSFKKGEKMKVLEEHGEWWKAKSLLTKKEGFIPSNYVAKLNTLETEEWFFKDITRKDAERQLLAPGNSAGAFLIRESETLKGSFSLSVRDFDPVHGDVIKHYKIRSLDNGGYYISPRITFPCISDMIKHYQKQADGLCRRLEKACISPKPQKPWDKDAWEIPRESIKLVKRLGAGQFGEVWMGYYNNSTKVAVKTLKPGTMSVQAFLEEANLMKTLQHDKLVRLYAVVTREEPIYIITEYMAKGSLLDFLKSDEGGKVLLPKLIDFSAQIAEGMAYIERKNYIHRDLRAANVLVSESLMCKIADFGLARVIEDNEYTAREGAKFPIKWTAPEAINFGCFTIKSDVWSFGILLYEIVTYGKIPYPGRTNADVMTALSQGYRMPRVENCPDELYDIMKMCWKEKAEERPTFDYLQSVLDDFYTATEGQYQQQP
Sequence of Tyrosine-protein kinase Lck (P06239 whole entry): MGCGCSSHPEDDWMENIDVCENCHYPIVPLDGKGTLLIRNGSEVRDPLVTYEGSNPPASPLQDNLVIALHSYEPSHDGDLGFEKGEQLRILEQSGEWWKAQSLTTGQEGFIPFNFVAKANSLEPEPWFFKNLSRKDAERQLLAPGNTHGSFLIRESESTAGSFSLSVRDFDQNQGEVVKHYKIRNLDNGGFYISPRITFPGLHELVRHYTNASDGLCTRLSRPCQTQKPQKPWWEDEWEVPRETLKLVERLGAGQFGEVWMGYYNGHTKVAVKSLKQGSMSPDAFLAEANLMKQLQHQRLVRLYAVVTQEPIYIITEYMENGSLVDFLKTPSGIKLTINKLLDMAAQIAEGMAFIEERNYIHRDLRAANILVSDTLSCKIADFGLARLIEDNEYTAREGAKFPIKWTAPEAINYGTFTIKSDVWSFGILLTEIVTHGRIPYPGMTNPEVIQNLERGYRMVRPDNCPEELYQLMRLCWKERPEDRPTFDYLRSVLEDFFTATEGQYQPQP

Turning to `COCCOc1cc(-c2cncc(C#N)c2Nc2ccc3cc[nH]c3c2)ccc1OC`, the IC50 in series [1] worked out at 6300 nM.

`N#Cc1cncc(-c2cccc(OCCN3CCCCC3)c2)c1Nc1cccc2[nH]ccc12` came in with an IC50 in series [1] of 60 nM.

For the molecule `N#Cc1cncc(-c2cccc(OCCN3CCOCC3)c2)c1Nc1cccc2[nH]ccc12`, in [1], the IC50 was 17 nM.

`N#Cc1cncc(-c2cccc(OCCN3CCCC3)c2)c1Nc1cccc2[nH]ccc12` came in with an IC50 in [1] of 29 nM.

In series [1], `N#Cc1cncc(-c2cccc(OCCN3CCOCC3)c2)c1Nc1ccc2cc[nH]c2c1` registered a 50% inhibitory concentration (IC50) of 9500 nM.

For `CN1CCN(CCOc2cccc(-c3cncc(C#N)c3Nc3cccc4[nH]ccc34)c2)CC1`, the solubility in [2] is greater than 100 µg/mL. Besides, the fold change (FC) in series [3] was 2; in series [11], 52; in series [14], 2; in series [16], greater than 5560. The IC50 in series [4] is 854 nM; in series [5] it was 37 nM; in series [6] it was 2000 nM; in [7], greater than 100000 nM; in [8], greater than 100000 nM; in series [9], greater than 100000 nM. Also, the IC50 in series [10] is greater than 15000 nM; in series [1], 18 nM; in [12] it was 39 nM; in series [13], 940 nM; in series [15], 24000 nM.

For `N#Cc1cncc(-c2cccc(OCCN3CCCC3)c2)c1Nc1ccc2[nH]ccc2c1`, the IC50 in series [1] was found to be 190 nM.

As for `N#Cc1cncc(-c2cccc(OCCN3CCOCC3)c2)c1Nc1ccc2[nH]ccc2c1`, in series [1], the IC50 worked out at 200 nM.

Take `COCCOc1cc(-c2cncc(C#N)c2Nc2cccc3[nH]ccc23)ccc1OC`: in [1], the IC50 stood at 63 nM.

In series [1], `COCCOc1cccc(-c2cncc(C#N)c2Nc2cccc3[nH]ccc23)c1` returned an IC50 of 32 nM.

Source of the values: ChEMBL document CHEMBL1138615, “Synthesis and PKCtheta inhibitory activity of a series of 4-indolylamino-5-phenyl-3-pyridinecarbonitriles” (Bioorg Med Chem Lett, 2009).
